Measurements from ChEMBL document CHEMBL1153949, “Design, synthesis, and structure-activity relationship of substrate competitive, selective, and in vivo active triazole and thiadiazole inhibitors of the c-Jun N-terminal kinase” (J Med Chem, 2009).
Activity calls are given as the source filed them. No cut-off for these calls is given here.

How the values were obtained:
[1] = Displacement of biotin-labeled pep-JIP11 from JNK at 100 uM by DELFIA assay
How it was run: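 GST-JNK added at 10 nM final with Eu-anti-GST antibody (1.9 nM) and compound in DMSO. Incubated 1 hr at 0 °C, washed 5 times, enhancement solution added, and Eu fluorescence read after 10 min (ex 340, em 615 nm). Controls: unlabeled peptide and no-compound blanks.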

[2] = molecular target: RAC-alpha serine/threonine-protein kinase (Homo sapiens) (UniProt P31749); assay: Inhibition of AKT1 at 100 uM
RAC-alpha serine/threonine-protein kinase (Homo sapiens), sequence (P31749 whole entry): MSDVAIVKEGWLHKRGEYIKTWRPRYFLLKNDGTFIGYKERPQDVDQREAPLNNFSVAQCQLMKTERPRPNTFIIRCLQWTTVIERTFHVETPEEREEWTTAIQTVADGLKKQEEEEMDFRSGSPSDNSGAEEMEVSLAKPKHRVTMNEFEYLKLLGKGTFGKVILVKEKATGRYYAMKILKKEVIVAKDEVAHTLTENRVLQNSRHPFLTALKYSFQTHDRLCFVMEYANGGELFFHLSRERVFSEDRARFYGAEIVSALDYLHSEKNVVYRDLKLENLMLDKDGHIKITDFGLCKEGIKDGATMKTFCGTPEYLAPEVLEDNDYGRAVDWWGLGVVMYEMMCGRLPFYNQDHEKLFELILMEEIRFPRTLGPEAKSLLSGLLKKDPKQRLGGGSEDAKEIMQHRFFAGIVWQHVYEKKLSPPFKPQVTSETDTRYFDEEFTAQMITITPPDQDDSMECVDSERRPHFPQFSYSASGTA

Furin = Furin (Homo sapiens, UniProt P09958); assay: Inhibition of furin
Furin, sequence (P09958 whole entry): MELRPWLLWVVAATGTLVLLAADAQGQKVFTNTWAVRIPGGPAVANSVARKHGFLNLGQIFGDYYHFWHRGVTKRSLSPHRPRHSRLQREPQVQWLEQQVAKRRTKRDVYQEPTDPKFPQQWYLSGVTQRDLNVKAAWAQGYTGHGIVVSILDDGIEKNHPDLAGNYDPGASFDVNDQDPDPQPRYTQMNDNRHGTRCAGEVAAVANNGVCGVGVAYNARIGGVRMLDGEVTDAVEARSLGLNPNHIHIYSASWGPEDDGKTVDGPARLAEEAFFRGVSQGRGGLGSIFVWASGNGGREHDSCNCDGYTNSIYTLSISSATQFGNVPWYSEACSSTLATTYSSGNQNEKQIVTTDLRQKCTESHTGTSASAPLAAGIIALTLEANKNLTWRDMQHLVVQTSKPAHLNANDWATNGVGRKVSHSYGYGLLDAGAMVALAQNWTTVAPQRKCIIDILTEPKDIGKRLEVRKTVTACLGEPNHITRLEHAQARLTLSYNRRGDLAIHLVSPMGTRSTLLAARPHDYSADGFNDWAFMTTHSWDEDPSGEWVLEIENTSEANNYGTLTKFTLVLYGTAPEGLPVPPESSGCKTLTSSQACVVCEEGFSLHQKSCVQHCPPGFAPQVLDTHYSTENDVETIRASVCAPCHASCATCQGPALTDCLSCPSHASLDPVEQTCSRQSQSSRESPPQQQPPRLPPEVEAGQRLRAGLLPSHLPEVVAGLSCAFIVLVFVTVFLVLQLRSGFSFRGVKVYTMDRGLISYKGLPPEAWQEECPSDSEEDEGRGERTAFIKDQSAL

[3] = Inhibition of lethal factor
[4] = molecular target: Mitogen-activated protein kinase 14 (Homo sapiens, UniProt Q16539); assay: Inhibition of p38alpha
Mitogen-activated protein kinase 14, sequence (Q16539 whole entry): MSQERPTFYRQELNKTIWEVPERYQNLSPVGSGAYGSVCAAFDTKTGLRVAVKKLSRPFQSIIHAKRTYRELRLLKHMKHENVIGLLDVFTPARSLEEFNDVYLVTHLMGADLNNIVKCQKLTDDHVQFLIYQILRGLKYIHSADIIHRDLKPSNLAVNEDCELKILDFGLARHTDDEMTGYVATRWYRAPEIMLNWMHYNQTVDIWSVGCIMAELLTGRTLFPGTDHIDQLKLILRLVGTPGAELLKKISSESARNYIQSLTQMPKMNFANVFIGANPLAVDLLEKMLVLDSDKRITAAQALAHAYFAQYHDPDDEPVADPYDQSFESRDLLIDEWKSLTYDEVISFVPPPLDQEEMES

[5] = Displacement of biotin-labeled pep-JIP11 from JNK by DELFIA assay
[6] = Inhibition of JNK at 100 uM by time-resolved FRET assay
How it was run: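 LanthaScreen TR-FRET kinase assay. JNK 35 ng/mL with ATF2 substrate 400 nM and ATP 200 μM in 50 mM HEPES pH 7.5, 10 mM MgCl2, 1 mM EGTA, 0.01% Brij-35, with compound. Reaction ran 1 hr at room temperature. Terbium-labeled antibody plus EDTA added, incubated another hour, and read as the 520/495 nm emission ratio.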

Mus musculus = assay: Enhancement of insulin insensitivity in BKS.Cg-+Lepr'db/-+Lepr'db/OlaHsd db/db mouse model assessed as reduction in blood glucose levels at 25 mg/kg, ip administered 30 mins before insulin injection; type: functional, organism-based; parameters: dose 25 mg/kg
How it was run: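 Male db/db mice, 11 weeks old, randomized by blood glucose and fasted 6 h. Compound given at 25 mg/kg i.p., then bovine insulin 0.75 mg/kg i.p. 30 min later. Blood glucose read from tail snips with a hand-held meter at set time points; food returned at 3 h. n=6; means ± S.D.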

[7] = Metabolic stability in rat liver microsomes at 4 uM; type: ADME, Microsome
[8] = Inhibition of TNF-alpha-stimulated JNK phosphorylation expressed in HeLa cells by time-resolved FRET assay; type: cell-based
How it was run: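 HeLa cells stably expressing GFP-c-Jun(1–79), seeded at 10000/well in phenol red-free Opti-MEM with 1% charcoal/dextran-treated FBS, incubated overnight. Compound pretreatment 60 min, then TNF-α 2 ng/ml for 30 min. Cells lysed in buffer containing 2 nM Tb-anti-phospho-c-Jun (Ser73) antibody and equilibrated 1 hr at room temperature. TR-FRET read at 520/490 nm; EC50 taken from the concentration series.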

[9] = Selectivity for JNK over p38 alpha

SMILES: O=[N+]([O-])c1cccc(CSc2nnc(SCc3cccc([N+](=O)[O-])c3)s2)c1
- inhibition [1]: inactive

SMILES: Cn1cccc1-c1nnc(Sc2ncc([N+](=O)[O-])s2)n1-c1ccc(Cl)cc1Cl
- inhibition [2]: 14%
- IC50 (Furin): > 50 µM
- IC50 [3]: > 100 µM
- IC50 [4]: > 100 µM

SMILES: Nc1nnc(SCc2ccc(F)cc2)s1
- IC50 [5]: > 1 µM

SMILES: Oc1nnc(SCc2ccccc2)n1-c1ccc2c(c1)OCCO2
- inhibition [6]: 2%
- inhibition [1]: inactive

SMILES: COc1ccc(CSc2nnc(SCc3ccc(OC)cc3)s2)cc1
- inhibition [1]: inactive

SMILES: O=[N+]([O-])c1ccc(-n2c(O)nnc2Sc2ncc([N+](=O)[O-])s2)cc1
- inhibition [2]: 20%
- IC50 [3]: > 100 µM

SMILES: Fc1ccc(CSc2nnc(SCc3ccc(F)cc3)s2)cc1
- inhibition [1]: inactive

SMILES: O=[N+]([O-])c1ccc(Sc2nnc(O)n2-c2ccccc2)s1
- inhibition [6]: 22%
- inhibition [1]: 55%

SMILES: Nc1nnc(Sc2ncc([N+](=O)[O-])s2)s1
- inhibition [2]: 11%
- Activity (Mus musculus): Active
- Activity [5]: Dose-dependent effect
- half-life at 4 µM [7]: 27 min
- IC50 (Furin): > 50 µM
- IC50 [3]: > 100 µM
- IC50 [4]: > 100 µM
- EC50 [8]: 6.23 µM
- Ratio IC50 [9]: 142

SMILES: CCCCSc1nnc(O)n1-c1ccccc1
- inhibition [6]: 25%
- inhibition [1]: inactive

SMILES: O=[N+]([O-])c1ccc(CSc2nnc(SCc3ccc([N+](=O)[O-])cc3)s2)cc1
- inhibition [1]: inactive

SMILES: O=[N+]([O-])c1cnc(Sc2nnc(O)n2-c2ccc3c(c2)OCCO3)s1
- IC50 [5]: 0.108 µM

SMILES: O=[N+]([O-])c1cnc(Sc2nnc(Sc3ncc([N+](=O)[O-])s3)s2)s1
- inhibition [2]: 27%
- IC50 (Furin): > 50 µM
- IC50 [3]: > 100 µM
- IC50 [4]: > 100 µM

SMILES: O=C(Nc1nnc(Sc2ncc([N+](=O)[O-])s2)s1)c1ccc(F)cc1
- inhibition [1]: inactive

SMILES: O=[N+]([O-])c1cnc(Sc2nnc(O)n2-c2ccc(F)c(F)c2)s1
- inhibition [1]: 73%

SMILES: O=c1[nH]nc(Sc2ncc([N+](=O)[O-])s2)n1-c1ccc([N+](=O)[O-])cc1
- IC50 (Furin): > 50 µM
- IC50 [4]: > 100 µM

SMILES: CCSc1nnc(O)n1-c1ccccc1
- inhibition [6]: 16%
- inhibition [1]: inactive

SMILES: c1ccc(CSc2nnc(SCc3ccccc3)s2)cc1
- inhibition [1]: inactive
